The entries come from a sample that favours hits as a whole.
H69AR inhibit: blocks growth of human H69AR lung tumor cells; AID 598; 6% of 85,000 active; viability, % at 10 µM; H69AR lung tumor viability, ATP luminescence, 72 h; stronger effect = lower value;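 active means viability at or below 40%; inactive means viability above 40%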;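 further: multidrug resistant small cell line overexpressing MRP-1 efflux transporter; 100% = mean luminescence of untreated control wells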
HUVEC inhibit: inhibitors of human endothelial cell proliferation. 1.1% of 86,000 active. HUVEC proliferation, CellTiter-Glo luminescence, 72 h; stronger effect = lower value. viability, % at 10 µM (by protocol);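 active means viability at or below 30%; inactive means viability above 30%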;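 further: 100% = median luminescence of DMSO-only cell control wells on each plate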
PTEN del growth: growth suppressors of cells with PTEN tumor suppressor deletion. viability, % at 10 µM. HCT116 PTEN-null viability, CellTiter-Glo, 60 h; stronger effect = lower value. 1.2% of 140,000 active;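 active means viability at or below a set limit, 4 SD under the median of all tested compounds, cut at about 3.7% in these data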;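 further: PTEN knockout HCT116 line with beta catenin targeted HCT116 as companion control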
Fibroblast inh: blocks proliferation of human lung fibroblasts; LL 47 human lung fibroblast viability, ATP luminescence; stronger effect = lower value; 1.1% of 85,000 active; viability, % at 10 µM;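 active means viability at or below 50% in the single dose screen; inactive means viability above 50%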;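 further: compound exposure lasted 72 h before the ATP readout; 100% = median luminescence of untreated cell-only wells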
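Benchmarks: Cell-only wells, no compound | Test system: LL 47 human lung fibroblasts, passage 12 or lower | Input: 1,150 cells/well | Measured by: CellTiter-Glo luminescence measuring cellular ATP | Medium: IMEM, 15% FBS supplement | Schedule: Overnight attachment after seeding, then 72 h compound exposure at 37 °C | Doses: Compound addition at 0.1% DMSO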
bCat KO growth: beta-catenin-lacking colon tumor cell growth suppression; HCT116 beta-catenin knockout viability, CellTiter-Glo, 60 h; stronger effect = lower value; 1.5% of 140,000 active; viability, % at 10 µM;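 active means viability at or under a set limit, the compound median less 4 SD, cut at about 6% in these data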;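 further: 0% = Hyamine 1622 control at 20 µM and 100% = untreated cell control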
* = called active by the depositor; / = not tested or not shown.

SMILES	H69AR inhibit	HUVEC inhibit	PTEN del growth	Fibroblast inh	bCat KO growth
CC(NC(=O)CCl)c1ccc(Cl)c(Cl)c1 (stereo not drawn)	/	/	3.8*	/	2.9*
CCN(CC)c1ccc(C(=O)Nc2cccc(F)c2)cc1	25.0*	46.9	26.7	77.1	17.5
CC/C(=N\NC(=O)C(N)=O)c1ccccc1O	/	/	80.5	/	74.7
COc1cc(C(=O)Nc2ccc3c(c2)Cc2cc(NC(=O)c4cc(OC)c(OC)c(OC)c4)ccc2-3)cc(OC)c1OC	/	/	45.6	/	40.7
Cc1ccccc1S(=O)(=O)NC1OC(=O)C(Cl)=C1Cl (stereo not drawn)	7.1*	100.2	107.0	95.9	100.7
Cc1ccc(S(=O)(=O)Nc2cc(C(=O)NCCN3CCCC3)ccc2N2CCCCC2)cc1	77.9	27.5*	61.5	89.5	64.6
COc1ccccc1NC(=O)c1ccc(NC(=O)CSc2nnnn2C)cc1	2.2*	96.9	91.3	104.1	81.3
COc1ccccc1NC(=O)Cn1nnc(-c2ccccc2NS(=O)(=O)c2ccccc2)n1	/	/	66.2	/	64.9
COC(=O)c1[nH]c2ccc(Br)cc2c1NC(=O)CN1CCCc2ccccc21	20.7*	64.1	47.7	74.6	41.4
COc1ccc(NC(=O)CC(c2ccc(F)cc2)c2ccc(OC(C)C)cc2)cc1 (stereo not drawn)	/	/	90.9	/	79.1
CN(c1cccc(NC(=O)CN(c2cccc(Cl)c2)S(=O)(=O)c2ccc(Cl)cc2)c1)S(C)(=O)=O	/	/	68.4	/	88.6
CCOC(=O)N1CCc2c(sc3c2C(=O)NC(c2ccc(-c4ccc(Cl)cc4)o2)N3)C1 (stereo not drawn)	30.1*	89.3	/	53.1	/
COc1ccc(OC)c2sc(NC(=O)c3ccc(S(=O)(=O)N(C)C)cc3)nc12	20.9*	63.5	90.6	88.5	87.9
Cn1c(=O)n(C)c2cc(NC(=O)CSc3nnc(-c4ccccc4O)n3-c3ccccc3)ccc21	32.9*	74.8	63.1	90.4	60.3
CCOc1ccc(C(C)(C)C)cc1S(=O)(=O)N1CCOCC1	79.7	90.4	79.1	97.3	77.0
CC1(C)CC(=O)C(C2(O)C(=O)N(Cc3ccccc3)c3ccccc32)CO1 (stereo not drawn)	17.0*	76.3	12.2	97.4	14.3
CC(=O)c1nn(-c2cccc(Br)c2)cc1C(=O)c1ccc2ccccc2c1	/	/	4.0	/	3.7*
CCCn1c(CNc2ccccc2O)nc2ccccc21	26.8*	99.9	47.7	101.4	53.1
COC(=O)CSc1nc(N)c2c3c(sc2n1)C(c1ccccc1)SC(c1ccccc1)C3 (stereo not drawn)	/	/	0.7*	/	1.1*
O=C(O)CCCNC(=O)CCCNC(=O)C(c1ccccc1)c1ccccc1	/	/	93.6	/	92.1
CCn1c(COc2ccccc2Cl)nnc1SCC(=O)Nc1ncccc1C	/	/	74.2	/	83.5
O=C(CCCCCC(=O)N(CCO)CCO)N(CCO)CCO	25.7*	96.2	100.8	93.5	98.0
Cc1ccc(-n2nc(C)c(NS(=O)(=O)c3ccccc3)c2C)cc1C	81.1	104.1	103.8	100.1	96.5
Cc1ccc(O)c(-c2cc(C(=O)Nc3ccc(S(=O)(=O)N4CC(C)OC(C)C4)cc3)[nH]n2)c1 (stereo not drawn)	17.3*	77.0	25.7	89.2	33.3
CC(C)OC(=O)/C(=C\c1cccc2ccccc12)NC(=O)c1ccccc1	/	/	92.0	/	91.6
SMILES	H69AR inhibit	HUVEC inhibit	PTEN del growth	Fibroblast inh	bCat KO growth
CC1(C)CC(=O)c2cc(NC(=O)c3ccccc3)c(=O)oc2C1	/	/	98.3	/	96.5
Cc1cccc(C)c1NC(=O)CN(C)C(=O)C(c1ccccc1)c1ccccc1	/	/	83.6	/	83.6
Cc1ccc(C(C)(C)C)cc1S(=O)(=O)Nc1cccc(S(=O)(=O)NC2=NCCC2)c1	/	/	99.6	/	87.4
O=C(Nc1sc2c(c1C(=O)O)CCC2)c1ccco1	/	/	103.7	/	103.2
O=C(OCC#CCSc1nnc(-c2cccc3ccccc23)o1)c1ccco1	30.3*	80.3	52.1	83.2	44.3
COC(=O)c1sc2nc(-c3ccccc3)nc(N3CCN(C)CC3)c2c1C	70.5	45.7	57.9	79.6	58.1
CC(C)N1CCC2(CC1)N=C(c1ccc3c(c1)OCO3)CC(c1cc(Cl)ccc1O)N2 (stereo not drawn)	1.5*	29.5*	2.9*	5.9*	2.5*
O=[N+]([O-])c1ccc(O)c2ncccc12	/	/	3.9	/	4.1*
C#CC(=O)N(c1cc(OC)ccc1OC)C(C(=O)NC1CCCC1)c1cccs1 (stereo not drawn)	/	/	1.0*	/	0.7*
CCn1cc(CNC(=O)c2c(-c3c(Cl)cccc3Cl)noc2C)c(C)n1	/	/	94.0	/	100.8
CC1(C)SC(=S)N(NC(=O)Nc2cccc3ccccc23)C1N(O)C(=O)Nc1ccccc1 (stereo not drawn)	/	/	59.0	/	58.7
CCOc1ccc(Br)cc1S(=O)(=O)Nc1ccc(Cl)c(S(=O)(=O)N(CC)c2ccccc2)c1	/	/	82.8	/	86.1
CC(C)CSc1nc2c(c(=O)[nH]c(=O)n2C)n1CCc1ccccc1	98.0	77.2	69.4	84.7	57.7
O=C(N/N=C/c1ccc([N+](=O)[O-])s1)c1cccc(Br)c1	38.9*	30.2	4.1	2.6*	7.4
CCOC(=O)NC1(C(F)(F)F)NC(=O)N(c2ccc(F)cc2)C1=O (stereo not drawn)	/	/	98.4	/	94.7
COc1ccc(-c2nn3c(-c4ccc(F)cc4)nnc3s2)cc1	69.9	107.4	94.3	94.6	95.6
CC(C)(C)OC(=O)N[C@@H](Cc1ccccc1)c1nnc(S(=O)(=O)Cc2cccc(F)c2)o1	1.0*	55.5	82.9	19.9*	78.8
COC(=O)c1cc(OC)c(OC)cc1NC(=O)Cn1nnc(-c2ccccc2Cl)n1	34.8*	57.9	83.5	93.3	78.3
O=C(OCn1ncc(Br)c(Br)c1=O)c1ccc(F)cc1	1.8*	2.3*	0.6*	1.9*	0.8*
CCN1CCN(c2ncc(C(=O)Nc3cc(Cl)c(OC)cc3OC)c3ccccc23)CC1	22.9*	17.8*	75.9	84.7	75.9
O=C(NC(Nc1ncc(S(=O)(=O)c2ccc([N+](=O)[O-])cc2)s1)(C(F)(F)F)C(F)(F)F)c1ccc(Cl)cc1	/	/	3.1*	/	2.6*
c1ccc(-c2nnnc3ccccc23)cc1	/	/	78.0	/	59.9
CN(C)c1ccc(/C=c2/sc3n(c2=O)NC2(c4ccccc4)N(C)C(=O)N(C)C2(c2ccccc2)N=3)cc1 (stereo not drawn)	/	/	99.5	/	82.6
CCOC(=O)c1c(C2COc3ccccc3O2)csc1NC(=O)c1ccco1 (stereo not drawn)	30.7*	82.6	80.9	102.0	74.6
CCOC(=O)Cc1csc(NC(=O)NC2(C(F)(F)F)Oc3ccccc3O2)n1	16.7*	67.8	35.2	61.8	37.2
COc1ccc(-c2cc(-c3ccc(OC)cc3)nc(-c3ccc4c(c3)NC(=O)CO4)c2)cc1	/	/	2.4*	/	2.7*
Cc1ccc(C=Nc2ccc(N(C)C)cc2)o1	67.6	90.5	37.9	105.6	5.4*
NS(=O)(=O)c1ccc(CCNC(=O)CSc2ccccc2)cc1	/	/	88.9	/	103.6
CCn1c2ccccc2c2cc(C3C(C#N)=C(N)Oc4n[nH]c(COC)c43)ccc21 (stereo not drawn)	83.0	5.6*	6.1	54.2	2.3*

Source: PubChem
